Data from ChEMBL document CHEMBL2417509, “Synthesis and biological evaluation of prodigiosene conjugates of porphyrin, estrone and 4-hydroxytamoxifen” (2013).

Legend:
Type in all cases: functional
TK-10 = experiment: Cytotoxicity against human TK10 cells after 2 days by sulforhodamine B assay; conditions: TK-10, 48 h
Procedure, shortened: (§1)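 NCI DTP NCI60 multi-dose screen (59 human tumour lines available). Cells exposed to compound over a 5-log mol/L concentration range for 2 days, then fixed and stained with sulphorhodamine B, with optical density read. Growth inhibition calculated relative to time-zero cells and untreated cells, giving GI50 (half-maximal growth inhibition concentration). Average of two replicates.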

DU-145 = experiment: Cytotoxicity against human DU145 cells after 2 days by sulforhodamine B assay; conditions: DU-145, 48 h
Procedure, shortened: (§2)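 NCI60 multi-dose screen, 59 human tumour lines available. Cells exposed to compound across a 5-log mol/L concentration range for 2 days, then fixed and stained with sulphorhodamine B, optical density read. Growth inhibition calculated against time-zero control and untreated cells. GI50 derived from the dose series, average of two replicates.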

SR = experiment: Cytotoxicity against human SR cells after 2 days by sulforhodamine B assay; conditions: 48 h; procedure, shortened: as §1
A549 = experiment: Cytotoxicity against human A549/ATCC cells after 2 days by sulforhodamine B assay; conditions: A549, 48 h; procedure, shortened: as §2
PC-3 = experiment: Cytotoxicity against human PC3 cells after 2 days by sulforhodamine B assay; conditions: PC-3, 48 h; procedure, shortened: as §2
OVCAR-4 = experiment: Cytotoxicity against human OVCAR4 cells after 2 days by sulforhodamine B assay; conditions: OVCAR-4, 48 h; procedure, shortened: as §2
Malme-3M = experiment: Cytotoxicity against human MALME-3M cells after 2 days by sulforhodamine B assay; conditions: 48 h; procedure, shortened: as §2
OVCAR-8 = experiment: Cytotoxicity against human OVCAR8 cells after 2 days by sulforhodamine B assay; conditions: OVCAR-8, 48 h; procedure, shortened: as §2
UACC-257 = experiment: Cytotoxicity against human UACC257 cells after 2 days by sulforhodamine B assay; conditions: UACC-257, 48 h; for CC50: read-out: LC50 (the source's name); procedure, shortened: as §1
[1] = Cytotoxicity against human Hs578T cells after 2 days by sulforhodamine B assay; conditions: Hs-578T, 48 h; for CC50: read-out: LC50 (the source's name); procedure, shortened: as §2
SW-620 = experiment: Cytotoxicity against human SW620 cells after 2 days by sulforhodamine B assay; conditions: SW-620, 48 h; procedure, shortened: as §1
OVCAR-3 = experiment: Cytotoxicity against human OVCAR3 cells after 2 days by sulforhodamine B assay; conditions: OVCAR-3, 48 h; procedure, shortened: as §2
SF-295 = experiment: Cytotoxicity against human SF295 cells after 2 days by sulforhodamine B assay; conditions: SF-295, 48 h; procedure, shortened: as §2
COLO 205 = experiment: Cytotoxicity against human COLO205 cells after 2 days by sulforhodamine B assay; conditions: COLO 205, 48 h; procedure, shortened: as §2
HCT-116 = experiment: Cytotoxicity against human HCT116 cells after 2 days by sulforhodamine B assay; conditions: HCT-116, 48 h; procedure, shortened: as §2
NCI-H226 = experiment: Cytotoxicity against human NCI-H226 cells after 2 days by sulforhodamine B assay; conditions: NCI-H226, 48 h; procedure, shortened: as §2
CCRF-CEM = experiment: Cytotoxicity against human CCRF-CEM cells after 2 days by sulforhodamine B assay; conditions: 48 h; for CC50: read-out: LC50 (the source's name); procedure, shortened: as §2
KM12 = experiment: Cytotoxicity against human KM12 cells after 2 days by sulforhodamine B assay; conditions: KM12, 48 h; procedure, shortened: as §2
ACHN = experiment: Cytotoxicity against human ACHN cells after 2 days by sulforhodamine B assay; conditions: 48 h; procedure, shortened: as §2
SK-MEL-2 = experiment: Cytotoxicity against human SK-MEL-2 cells after 2 days by sulforhodamine B assay; conditions: SK-MEL-2, 48 h; procedure, shortened: as §2
K562 = experiment: Cytotoxicity against human K562 cells after 2 days by sulforhodamine B assay; conditions: K562, 48 h; procedure, shortened: as §2
MDA-MB-435 = experiment: Cytotoxicity against human MDA-MB-435 cells after 2 days by sulforhodamine B assay; conditions: MDA-MB-435, 48 h; for CC50: read-out: LC50 (the source's name); procedure, shortened: as §2
OVCAR-5 = experiment: Cytotoxicity against human OVCAR5 cells after 2 days by sulforhodamine B assay; conditions: OVCAR-5, 48 h; procedure, shortened: as §2
CAKI-1 = experiment: Cytotoxicity against human CAKI-1 cells after 2 days by sulforhodamine B assay; conditions: CAKI-1, 48 h; procedure, shortened: as §2
HOP-62 = experiment: Cytotoxicity against human HOP62 cells after 2 days by sulforhodamine B assay; conditions: HOP-62, 48 h; for CC50: read-out: LC50 (the source's name); procedure, shortened: as §2
NCI-H460 = experiment: Cytotoxicity against human NCI-H460 cells after 2 days by sulforhodamine B assay; conditions: NCI-H460, 48 h; procedure, shortened: as §2
UO-31 = experiment: Cytotoxicity against human UO31 cells after 2 days by sulforhodamine B assay; conditions: UO-31, 48 h; procedure, shortened: as §1
SF-539 = experiment: Cytotoxicity against human SF539 cells after 2 days by sulforhodamine B assay; conditions: SF-539, 48 h; procedure, shortened: as §2
SN12C = experiment: Cytotoxicity against human SN12C cells after 2 days by sulforhodamine B assay; conditions: 48 h; for CC50: read-out: LC50 (the source's name); procedure, shortened: as §2
HCT-15 = experiment: Cytotoxicity against human HCT15 cells after 2 days by sulforhodamine B assay; conditions: HCT-15, 48 h; procedure, shortened: as §2
MCF7 = experiment: Cytotoxicity against human MCF7 cells after 2 days by sulforhodamine B assay; conditions: MCF7, 48 h; procedure, shortened: as §2

## CC/C(=C(/c1ccc(OCCN(C)C)cc1)c1ccc(OC(=O)CCC(=O)C2=C(C)/C(=C/c3[nH]c(-c4ccc[nH]4)cc3OC)N=C2C)cc1)c1ccccc1
TK-10
  GI50: 4.9 µM
  LC50: 41.7 µM
  TGI: 15.8 µM
DU-145
  GI50: 3.28 µM
  LC50 (concentration killing 50% of starting cells): 41.2 µM
  TGI: 16.8 µM
SR
  GI50: 0.69 µM
  LC50 (concentration giving 50% net cell kill): > 100 µM
  TGI: 5.43 µM
A549
  GI50: 2.66 µM
  LC50 (concentration giving 50% net cell kill): 55.9 µM
  TGI: 10.6 µM
PC-3
  GI50: 1.78 µM
  LC50 (concentration killing 50% of cells): 51.1 µM
  TGI: 17.2 µM
OVCAR-4
  GI50: 1.5 µM
  LC50 (concentration killing 50% of cells): 61.5 µM
  TGI: 14.8 µM
Malme-3M
  GI50: 2.73 µM
  LC50: 78.4 µM
  TGI: 6.53 µM
OVCAR-8
  GI50: 2.76 µM
  LC50: 68 µM
  TGI: 10.9 µM
UACC-257
  GI50: 3.39 µM
  TGI: 14.8 µM
  CC50: 79.7 µM
[1]
  GI50: 1.15 µM
  TGI: 4.68 µM
  CC50: 64.6 µM
SW-620
  GI50: 0.76 µM
  LC50 (concentration killing 50% of cells): > 100 µM
  TGI: 2.6 µM
OVCAR-3
  GI50: 2.11 µM
  LC50: 38.7 µM
  TGI: 10.6 µM
SF-295
  GI50: 2.63 µM
  LC50: > 100 µM
  TGI: 9.12 µM
COLO 205
  GI50: 1.9 µM
  LC50 (concentration killing 50% of cells): > 100 µM
  TGI: 7.26 µM
HCT-116
  GI50: 0.82 µM
  LC50 (concentration killing 50% of cells vs time zero): > 100 µM
  TGI: 3.28 µM
NCI-H226
  GI50: 6.53 µM
  LC50: > 100 µM
  TGI: 25.2 µM
CCRF-CEM
  GI50: 0.43 µM
  TGI: 7.21 µM
  CC50: > 100 µM
KM12
  GI50: 1.2 µM
  LC50: 46.8 µM
  TGI: 10.8 µM
ACHN
  GI50: 2.61 µM
  LC50 (concentration killing 50% of cells): > 100 µM
  TGI: 17.1 µM
SK-MEL-2
  GI50: 2.45 µM
  LC50: 25.3 µM
  TGI: 6.42 µM
K562
  GI50: 2.39 µM
  LC50 (concentration killing 50% of cells): > 100 µM
  TGI: 6.4 µM
MDA-MB-435
  GI50: 2.55 µM
  TGI: 10.3 µM
  CC50: 50.5 µM
OVCAR-5
  GI50: 6.99 µM
  LC50: 53.1 µM
  TGI: 22 µM
CAKI-1
  GI50: 2.69 µM
  LC50 (concentration killing 50% of the cells present at time zero): 58.3 µM
  TGI: 16.1 µM
HOP-62
  GI50: 1.43 µM
  TGI: 4.07 µM
  CC50: 49 µM
NCI-H460
  GI50: 3.52 µM
  LC50: > 100 µM
  TGI: 14.4 µM
UO-31
  GI50: 1.7 µM
  LC50: 30.1 µM
  TGI: 5.1 µM
SF-539
  GI50: 2.62 µM
  LC50: 40.3 µM
  TGI: 9.55 µM
SN12C
  GI50: 3.09 µM
  TGI: 19.1 µM
  CC50: 66.6 µM
HCT-15
  GI50: 0.93 µM
  LC50: > 100 µM
  TGI: 4.58 µM
MCF7
  GI50: 0.03 µM
  LC50 (concentration giving 50% net cell kill): 39.9 µM
  TGI: 2.81 µM

## CCC(=C(c1ccc(OCCN(C)C)cc1)c1ccc(OC(=O)CCCCC(=O)C2=C(C)/C(=C/c3[nH]c(-c4ccc[nH]4)cc3OC)N=C2C)cc1)c1ccccc1
TK-10
  GI50: 12.9 µM
  LC50: 50.1 µM
  TGI: 25.1 µM
DU-145
  GI50: 7.76 µM
  LC50 (concentration killing 50% of starting cells): 50.1 µM
  TGI: 20.9 µM
SR
  GI50: 3.02 µM
  LC50 (concentration giving 50% net cell kill): > 100 µM
  TGI: 20.9 µM
A549
  GI50: 3.89 µM
  LC50 (concentration giving 50% net cell kill): 50.1 µM
  TGI: 15.8 µM
PC-3
  GI50: 4.57 µM
  LC50 (concentration killing 50% of cells): 58.9 µM
  TGI: 20.4 µM
OVCAR-4
  GI50: 4.37 µM
  LC50 (concentration killing 50% of cells): 70.8 µM
  TGI: 22.4 µM
Malme-3M
  GI50: 9.33 µM
  LC50: > 100 µM
  TGI: 34.7 µM
OVCAR-8
  GI50: 6.61 µM
  LC50: 47.9 µM
  TGI: 19.9 µM
UACC-257
  GI50: 12 µM
  TGI: 28.8 µM
  CC50: 69.2 µM
[1]
  GI50: 5.01 µM
  TGI: 47.9 µM
  CC50: > 100 µM
SW-620
  GI50: 3.16 µM
  LC50 (concentration killing 50% of cells): 34.7 µM
  TGI: 11.5 µM
OVCAR-3
  GI50: 11.7 µM
  LC50: 63.1 µM
  TGI: 26.9 µM
SF-295
  GI50: 7.24 µM
  LC50: 45.7 µM
  TGI: 20.4 µM
COLO 205
  GI50: 10.7 µM
  LC50 (concentration killing 50% of cells): 50.1 µM
  TGI: 22.9 µM
HCT-116
  GI50: 3.55 µM
  LC50 (concentration killing 50% of cells vs time zero): 37.1 µM
  TGI: 13.8 µM
NCI-H226
  GI50: 14.1 µM
  LC50: 83.2 µM
  TGI: 34.7 µM
CCRF-CEM
  GI50: 0.32 µM
  TGI: > 100 µM
  CC50: > 100 µM
KM12
  GI50: 3.72 µM
  LC50: 46.8 µM
  TGI: 14.4 µM
ACHN
  GI50: 4.79 µM
  LC50 (concentration killing 50% of cells): 77.6 µM
  TGI: 22.9 µM
SK-MEL-2
  GI50: 16.6 µM
  LC50: 67.6 µM
  TGI: 33.1 µM
K562
  GI50: 3.16 µM
  LC50 (concentration killing 50% of cells): 72.4 µM
  TGI: 12.6 µM
MDA-MB-435
  GI50: 6.92 µM
  TGI: 45.7 µM
  CC50: > 100 µM
OVCAR-5
  GI50: 10.5 µM
  LC50: 47.9 µM
  TGI: 22.4 µM
CAKI-1
  GI50: 6.31 µM
  LC50 (concentration killing 50% of the cells present at time zero): > 100 µM
  TGI: 36.3 µM
HOP-62
  GI50: 12.3 µM
  TGI: 24.5 µM
  CC50: 50.1 µM
NCI-H460
  GI50: 3.98 µM
  LC50: 53.7 µM
  TGI: 15.5 µM
UO-31
  GI50: 2.82 µM
  LC50: 87.1 µM
  TGI: 21.4 µM
SF-539
  GI50: 12.9 µM
  LC50: 58.9 µM
  TGI: 27.5 µM
SN12C
  GI50: 5.37 µM
  TGI: 21.4 µM
  CC50: 56.2 µM
HCT-15
  GI50: 4.47 µM
  LC50: > 100 µM
  TGI: 28.8 µM
MCF7
  GI50: 0.05 µM
  LC50 (concentration giving 50% net cell kill): 4.68 µM
  TGI: 1.2 µM
